Several values for one entry are separate records, joined by “and”; a condition that tells them apart may be missing. Identical values can stand only once. Activity calls are given as the source filed them.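 The calls were made as follows: active = compound needing at most 10 µM to cut the imipenem dose that stops bacterial growth fourfold; inactive = the rest.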
What was measured:
[1] = tested on: VIM-2 Acinetobacter YMC07/8/B3323 growth with imipenem, OD590; assay: imipenem potentiation in VIM-2 Acinetobacter isolate, late-stage follow-up, strain YMC07/8/B3323, clinical isolate, powder samples (AID 624096)
In short: (§1)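 Assay system: Acinetobacter cells in broth microdilution / Also added: imipenem in two-fold serial dilutions along plate columns / Dosing: test compound in two-fold serial dilutions along rows, checkerboard / Times: growth of at least 18 h, aerobic, 37 °C / Technique: OD590 turbidity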

[2] = as above; settings: VIM-2 Acinetobacter YMC07/8/B3323 growth with imipenem, OD590; measured here: max imipenem potentiation fold; stronger effect = higher value
In short: as §1

SMILES | MIC [1] | fold potentiation [2]
Cc1ccc(S(=O)(=O)N2CCN(NC(=O)CN3C(=O)/C(=C/c4c(Cl)cccc4Cl)SC3=S)CC2)cc1 | > 25 µM (inactive) | –
O=C(CN1C(=O)/C(=C/c2c(Cl)cccc2Cl)SC1=S)NN1CCN(S(=O)(=O)c2ccc(Cl)cc2)CC1 | > 50 µM (inactive) | 2
O=C(CN1C(=O)/C(=C/c2c(Cl)ccc(Cl)c2Cl)SC1=S)NCc1ccccn1 | 1.56 µM | 16 and 32
CN1CCN(C(=O)CN2C(=O)/C(=C/c3c(Cl)cccc3Cl)SC2=S)CC1 | 6.25 µM | 16
Cc1cc(C)c(/C=C2\SC(=S)N(CC(=O)O)C2=O)c(C)c1 | > 50 µM (inactive) | –
O=C(CN1C(=O)/C(=C/c2c(Cl)cccc2Cl)SC1=S)NCc1ccncc1 | 6.25 µM | 16
CN1CCN(NC(=O)CN2C(=O)/C(=C/c3ccc(F)cc3)SC2=S)CC1 | > 50 µM (inactive) | –
CN1CCN(C(=O)CN2C(=O)/C(=C/c3c(Cl)ccc(Cl)c3Cl)SC2=S)CC1 | 1.56 µM and 0.781 µM | 16 and 32
O=C(CN1C(=O)/C(=C/c2c(Cl)ccc(Cl)c2Cl)SC1=S)NN1CCCCC1 | 3.12 µM | 16
CCOC(=O)/C=C1\SC(=S)N(CC(=O)O)C1=O | > 50 µM (inactive) | –
O=C(O)CN1C(=O)/C(=C/c2c(Cl)ccc(C(F)(F)F)c2Cl)SC1=S | 6.25 µM | 8
O=C(O)CN1C(=O)/C(=C/c2ccc(Cl)cc2)SC1=S | > 50 µM (inactive) | 2
O=C(O)CN1C(=O)/C(=C/c2cccnc2)SC1=S | > 50 µM (inactive) | –
O=C(O)CN1C(=O)/C(=C/c2c(F)cccc2Br)SC1=S | > 50 µM (inactive) | 2
O=C(O)CN1C(=O)/C(=C/c2c(F)c(F)c(F)c(F)c2F)SC1=S | > 50 µM (inactive) | 2
O=C(O)CN1C(=O)/C(=C/c2ccc3ccccc3n2)SC1=S | > 50 µM (inactive) | –
O=C(CN1C(=O)/C(=C/c2c(Cl)cccc2Cl)SC1=S)Nc1cc([N+](=O)[O-])ccc1O | > 50 µM (inactive) | –
CN1CCN(NC(=O)[C@H](Cc2ccccc2)N2C(=O)/C(=C/c3c(Cl)cccc3Cl)SC2=S)CC1 | > 25 µM (inactive) | 8
O=C(CN1C(=O)/C(=C/c2c(Cl)ccc(Cl)c2Cl)SC1=S)N1CCN(c2ccccc2Cl)CC1 | > 50 µM (inactive) | –
CCOC(=O)/C=C1\SC(=S)N(CC(=O)NN2CCN(C)CC2)C1=O | > 50 µM (inactive) | 2
O=C(CN1C(=O)/C(=C/c2c(Cl)cccc2Cl)SC1=S)NN1CCN(Cc2ccccc2)CC1 | 3.12 µM | –

SMILES | MIC [1] | fold potentiation [2]
CC(C)(C)OC(=O)N1CCN(NC(=O)CN2C(=O)/C(=C/c3c(Cl)ccc(Cl)c3Cl)SC2=S)CC1 | 0.781 µM | 16
O=C(O)CN1C(=O)/C(=C/c2ccc([N+](=O)[O-])cc2)SC1=S | > 50 µM (inactive) | 2
CN1CCN(NC(=O)C(Cc2ccccc2)N2C(=O)/C(=C/c3c(Cl)ccc(Cl)c3Cl)SC2=S)CC1 (stereo unspecified) | 1.56 µM | 32
O=C(CN1C(=O)/C(=C/c2c(Cl)cccc2Cl)SC1=S)NCc1ccccn1 | 6.25 µM | 16
CC(=O)N1CCN(NC(=O)CN2C(=O)/C(=C/c3c(Cl)cccc3Cl)SC2=S)CC1 | 6.25 µM | 32
CN1CCN(NC(=O)CN2C(=O)/C(=C/c3c(F)cccc3Br)SC2=S)CC1 | > 50 µM (inactive) | 2
CN1CCN(NC(=O)CN2C(=O)/C(=C/c3ccc(Cl)cc3)SC2=S)CC1 | > 50 µM (inactive) | –
Cc1cc(C)n(NC(=O)CN2C(=O)/C(=C/c3c(Cl)cccc3Cl)SC2=S)c(=O)c1 | 1.56 µM | 32
O=C(O)CN1C(=O)/C(=C/c2ccccc2Br)SC1=S | > 50 µM (inactive) | 2
CC(C)C(C(=O)NN1CCN(C)CC1)N1C(=O)/C(=C/c2c(Cl)ccc(Cl)c2Cl)SC1=S (stereo unspecified) | 1.56 µM | 32
O=C(CN1C(=O)/C(=C/c2c(Cl)ccc(Cl)c2Cl)SC1=S)NN1CCNCC1 | 0.781 µM | 32
O=C(CN1C(=O)/C(=C/c2c(Cl)cccc2Cl)SC1=S)NN1CCNCC1 | 3.12 µM | 16
CN1CCN(NC(=O)CN2C(=O)/C(=C/c3c(F)cccc3C(F)(F)F)SC2=S)CC1 | 3.12 µM | 2
CN1CCN(NC(=O)CN2C(=O)/C(=C/c3cccnc3)SC2=S)CC1 | > 50 µM (inactive) | 4
CN1CCN(NC(=O)CN2C(=O)/C(=C/c3c(F)c(F)c(F)c(F)c3F)SC2=S)CC1 | > 50 µM (inactive) | 2
O=C(O)CN1C(=O)/C(=C/c2c(C(F)(F)F)ccc(Cl)c2Cl)SC1=S | 6.25 µM | 16
CN1CCN(NC(=O)CN2C(=O)/C(=C/c3ccc4ccccc4n3)SC2=S)CC1 | > 50 µM (inactive) | –
O=C(O)CN1C(=O)/C(=C/c2c(Cl)cccc2Cl)SC1=S | 12.5 µM (inactive) | 16
CN1CCN(NC(=O)CN2C(=O)/C(=C/c3c(C(F)(F)F)ccc(Cl)c3Cl)SC2=S)CC1 | 3.12 µM | 32
CC(C)(C)OC(=O)N1CCN(NC(=O)CN2C(=O)/C(=C/c3c(Cl)cccc3Cl)SC2=S)CC1 | 3.12 µM | 16
O=C(O)CN1C(=O)/C(=C/c2c(F)cccc2Cl)SC1=S | > 50 µM (inactive) | 2

SMILES | MIC [1] | fold potentiation [2]
O=C(O)CN1C(=O)/C(=C/c2c(F)cccc2F)SC1=S | > 50 µM (inactive) | 2
CN1CCN(NC(=O)CN2C(=O)/C(=C/c3c(Cl)ccc(C(F)(F)F)c3Cl)SC2=S)CC1 | 3.12 µM | 16
CCN(CC)OC(=O)CN1C(=O)/C(=C/c2c(Cl)cccc2Cl)SC1=S | 12.5 µM (inactive) | 8
CN1CCN(NC(=O)CN2C(=O)/C(=C/c3c(F)cccc3F)SC2=S)CC1 | > 25 µM (inactive) | 4
CN1CCN(NC(=O)CN2C(=O)/C(=C/c3c(F)cccc3Cl)SC2=S)CC1 | 3.12 µM | 32
C[N+]1(OS(C)(=O)=O)CCN(NC(=O)CN2C(=O)/C(=C/c3c(Cl)ccc(Cl)c3Cl)SC2=S)CC1 | 0.195 µM | 32
O=C(CN1C(=O)/C(=C/c2c(Cl)cccc2Cl)SC1=S)Nc1cccnc1 | 6.25 µM | 16
CN1CCN(NC(=O)C(Cc2ccc(Cl)cc2)N2C(=O)/C(=C/c3c(Cl)ccc(Cl)c3Cl)SC2=S)CC1 (stereo unspecified) | 1.56 µM | 32
Cc1cc(C)c(/C=C2\SC(=S)N(CC(=O)NN3CCN(C)CC3)C2=O)c(C)c1 | > 25 µM (inactive) | 4
CC(C)(C)OC(=O)N1CCN(C(=O)CN2C(=O)/C(=C/c3c(Cl)ccc(Cl)c3Cl)SC2=S)CC1 | 6.25 µM | 16
CN1CCN(NC(=O)CN2C(=O)/C(=C/c3ccccc3Br)SC2=S)CC1 | > 50 µM (inactive) | 4
O=C(CN1C(=O)/C(=C/c2c(Cl)cccc2Cl)SC1=S)NN1CCN(C(=O)c2ccccc2)CC1 | 3.12 µM | 16
O=C(CN1C(=O)/C(=C/c2c(Cl)cccc2Cl)SC1=S)NN1CCCCC1 | 3.12 µM | 16
CN1CCN(NC(=O)CN2C(=O)/C(=C/c3c(Cl)cccc3Cl)SC2=S)CC1 | 3.12 µM and 6.25 µM | 32
CC(C)N1CCN(NC(=O)CN2C(=O)/C(=C/c3c(Cl)cccc3Cl)SC2=S)CC1 | 6.25 µM | 32
CN1CCN(NC(=O)CN2C(=O)/C(=C/c3c(Cl)ccc(Cl)c3Cl)SC2=S)CC1 | 0.781 µM and 1.56 µM and 0.391 µM | 32 and 16
O=C(O)CN1C(=O)/C(=C/c2c(F)cccc2C(F)(F)F)SC1=S | > 25 µM (inactive) | 2
CN1CCN(NC(=O)CN2C(=O)/C(=C/c3ccc([N+](=O)[O-])cc3)SC2=S)CC1 | > 50 µM (inactive) | –
O=C(O)CN1C(=O)/C(=C/c2c(Cl)ccc(Cl)c2Cl)SC1=S | 6.25 µM | 16
O=C(O)CN1C(=O)/C(=C/c2ccc(F)cc2)SC1=S | > 50 µM (inactive) | –

Reference: PubChem BioAssay AID624096 (The Scripps Research Institute Molecular Screening Center, 2012)
